The text below walks through data of ChEMBL document CHEMBL3132745, “Synthesis and Antimicrobial Activities of His(2-aryl)-Arg and Trp-His(2-aryl) Classes of Dipeptidomimetics” (Medchemcomm, 2014).

Data set [1] is described as follows: Selectivity index, ratio of cytotoxicity against human KB cells to IC50 for Cryptococcus neoformans ATCC 90113. In kind it is toxicity, cell-based. The note with it: read-out: Selectivity Index.
Data set [2] is described as follows: Selectivity index, ratio of cytotoxicity against african green monkey Vero cells to IC50 for Cryptococcus neoformans ATCC 90113. The data set is classed as toxicity, cell-based. The note with it: read-out: Selectivity Index.
The subject of another data set is BT-549. Description: Cytotoxicity against human BT549 cells assessed as cell viability after 48 hrs by neutral red uptake assay. The data set is classed as cell-based. The note with it: bt-549, 48 h. The essentials: (§1)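 Neutral red uptake assay on human cancer lines (SK-MEL, KB, BT-549, SK-OV-3) and noncancerous mammalian cells (VERO, LLC-PK1). Highest tested concentration was 10 µg/mL.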

A short description of data set [3]: Selectivity index, ratio of cytotoxicity against human BT549 cells to IC50 for Cryptococcus neoformans ATCC 90113. In kind it is toxicity, cell-based, BT-549. Particulars: read-out: Selectivity Index.
The test system of a further data set is Escherichia coli. Briefly: Antibacterial activity against Escherichia coli ATCC 35218 assessed as growth inhibition after 16-20 hrs by CLSI method. The data set is classed as functional, organism-based.
Another data set relates to Aspergillus fumigatus. Description: Antifungal activity against Aspergillus fumigatus assessed as growth inhibition. In kind it is functional, organism-based.
Data set [4] can be described thus: Selectivity index, ratio of cytotoxicity against human SK-MEL cells to IC50 for Cryptococcus neoformans ATCC 90113. In kind it is toxicity, cell-based. The note with it: read-out: Selectivity Index.
The next data set relates to Nakaseomyces glabratus. Briefly: Antifungal activity against Candida glabrata assessed as growth inhibition. In kind it is functional, organism-based.
The test system of another data set is SK-OV-3. Description: Cytotoxicity against human SKOV3 cells assessed as cell viability after 48 hrs by neutral red uptake assay. In kind it is cell-based. Particulars: sk-ov-3, 48 h. The essentials: as §1
Data set [5] deals with Staphylococcus aureus. Briefly: Antibacterial activity against methicillin-resistant Staphylococcus aureus ATCC 33591 assessed as growth inhibition after 16-20 hrs by CLSI method. In kind it is functional, organism-based.
A further data set deals with Candida albicans. Description: Antifungal activity against Candida albicans assessed as growth inhibition. In kind it is functional, organism-based.
The subject of the next data set is KB. Description: Cytotoxicity against human KB cells assessed as cell viability after 48 hrs by neutral red uptake assay. The data set is classed as cell-based. The essentials: as §1
In another data set the test system is Vero. Description: Cytotoxicity against african green monkey Vero cells assessed as cell viability after 48 hrs by neutral red uptake assay. In kind it is cell-based. The note with it: chlorocebus sabaeus. In short, it runs like this:
as §1

Data set [6] is described as follows: Selectivity index, ratio of cytotoxicity against human SKOV3 cells to IC50 for Cryptococcus neoformans ATCC 90113. The note with it: read-out: Selectivity Index. The data set is classed as toxicity, cell-based, SK-OV-3.
The subject of another data set is Pichia kudriavzevii. Briefly: Antifungal activity against Candida krusei assessed as growth inhibition. In kind it is functional, organism-based.
Another data set relates to LLC-PK1. Description: Cytotoxicity against pig LLC-PK1 cells assessed as cell viability after 48 hrs by neutral red uptake assay. In kind it is cell-based, Sus scrofa. Particulars: llc-pk1, 48 h. The essentials: as §1
Data set [7] relates to Staphylococcus aureus. Description: Antibacterial activity against Staphylococcus aureus ATCC 29213 assessed as growth inhibition after 16-20 hrs by CLSI method. In kind it is functional, organism-based.
A further data set has as its system SK-MEL. Briefly: Cytotoxicity against human SK-MEL cells assessed as cell viability after 48 hrs by neutral red uptake assay. In kind it is cell-based. The essentials:
as §1

Another data set concerns Cryptococcus neoformans. Description: Antifungal activity against Cryptococcus neoformans ATCC 90113 assessed as growth inhibition after 70-74 hrs by CLSI method. In kind it is functional, organism-based. Particulars: Cryptococcus neoformans, ATCC 90113; for IC50: read-out: IC50.
Data set [8] can be described thus: Selectivity index, ratio of cytotoxicity against pig LLC-PK1 cells to IC50 for Cryptococcus neoformans ATCC 90113. The data set is classed as toxicity, cell-based. The note with it: read-out: Selectivity Index.
The mark [9] stands for this setting: Staphylococcus aureus, ATCC 33591.
[10] abbreviates: Staphylococcus aureus, ATCC 33591, read-out: IC50.

≈ marks a conversion by molar mass, not a printed value. Calls of active or inactive are those of the source.

Usually MBC stands for the smallest concentration meeting the test's criterion for killing. As a reminder, the MIC is the least concentration at which growth counts as inhibited. As a reminder, the IC50 is the concentration that gives 50% inhibition. Broadly, the MFC is the lowest tested concentration that kills the fungus rather than only halting it. Regarding `N[C@@H](Cc1c[nH]c2ccccc12)C(=O)N[C@@H](Cc1c[nH]c(-c2ccc(-c3ccccc3)cc2)n1)C(=O)NCc1ccccc1`, the selectivity ratio in data set [1], in data set [2], in [3], in data set [4], in data set [6] and in data set [8] was more than 18.5 each time. Moreover, the Activity in the data set with BT-549, with SK-OV-3, with KB, in the data set on Vero, in the data set on LLC-PK1 and with SK-MEL was more than 10 µg/mL throughout. Also, the “growth inhibition (GI)” value in the data set on Escherichia coli, in the data set with Aspergillus fumigatus, in the data set on Nakaseomyces glabratus, with Candida albicans and in the data set on Pichia kudriavzevii was “inactive” throughout. Further, the MBC in the data set on Staphylococcus aureus [5] (setting [9]) and in the data set on Staphylococcus aureus [7] was 20 µg/mL (≈ 34.3 µM) in each case. Further, the figures for the MIC in the data set on Staphylococcus aureus [5] (setting [9]), with Staphylococcus aureus [7] and in the data set on Cryptococcus neoformans were 10 µg/mL (≈ 17.2 µM), 5 µg/mL (≈ 8.58 µM) and 1.25 µg/mL (≈ 2.15 µM), respectively. Besides, the IC50 with Staphylococcus aureus [5] (setting [10]) turned out to be 4.31 µg/mL (≈ 7.4 µM); with Staphylococcus aureus [7] it was 2.6 µg/mL (≈ 4.46 µM); in the data set on Cryptococcus neoformans, 0.54 µg/mL (≈ 0.927 µM). Moreover, the MFC in the data set on Cryptococcus neoformans is 1.25 µg/mL (≈ 2.15 µM).
For `N=C(N)NCCC[C@H](NC(=O)[C@@H](N)Cc1c[nH]c(-c2ccc(-c3ccccc3)cc2)n1)C(=O)NCc1ccccc1`, the selectivity ratio in data set [1], in data set [2], in [3], in data set [4], in [6] and in data set [8] was more than 50 each time. In addition, the Activity in the data set with BT-549, with SK-OV-3, with KB, in the data set on Vero, with LLC-PK1 and in the data set on SK-MEL was more than 10 µg/mL each time. Moreover, the “growth inhibition (GI)” value with Escherichia coli, in the data set with Aspergillus fumigatus, in the data set on Nakaseomyces glabratus, with Candida albicans and with Pichia kudriavzevii was “inactive” each time. The values for the IC50 entry in the data set with Staphylococcus aureus [5], in the data set on Staphylococcus aureus [7] and in the data set on Cryptococcus neoformans were “Not Active”, 12.8 µg/mL (≈ 23.2 µM) and 0.2 µg/mL (≈ 0.362 µM), respectively. For the same molecule, the MBC result with Staphylococcus aureus [5] and in the data set on Staphylococcus aureus [7] was “inactive” in each case. In addition, the MIC result in the data set with Staphylococcus aureus [5] and with Staphylococcus aureus [7] was “inactive” throughout. For the same molecule, in the data set with Cryptococcus neoformans, the MFC stood at 0.31 µg/mL (≈ 0.561 µM). Besides, the MIC with Cryptococcus neoformans stood at 0.31 µg/mL (≈ 0.561 µM).
`CC(C)(C)OC(=O)N[C@@H](Cc1c[nH]c(-c2ccc(C(C)(C)C)cc2)n1)C(=O)N[C@@H](CCCNC(=N)N)C(=O)NCc1ccccc1`: the selectivity ratio in [1], in data set [2], in data set [3], in [4], in [6] and in data set [8] was more than 4.1 in each case. The Activity in the data set on BT-549, with SK-OV-3, in the data set with KB, in the data set with Vero, with LLC-PK1 and in the data set with SK-MEL was more than 10 µg/mL in each case. Also, the “growth inhibition (GI)” value with Escherichia coli, in the data set on Aspergillus fumigatus, with Nakaseomyces glabratus, in the data set on Candida albicans and in the data set with Pichia kudriavzevii was “inactive” throughout. Besides, the MBC result with Staphylococcus aureus [5] and in the data set with Staphylococcus aureus [7] was “inactive” throughout. Further, the MIC in the data set on Staphylococcus aureus [5] (setting [9]) was determined as 20 µg/mL (≈ 31.6 µM); in the data set with Staphylococcus aureus [7], 10 µg/mL (≈ 15.8 µM); in the data set on Cryptococcus neoformans, 2.5 µg/mL (≈ 3.95 µM). For the same molecule, the IC50 turned out to be 9.32 µg/mL (≈ 14.7 µM) in the data set with Staphylococcus aureus [5] (setting [10]), 5.95 µg/mL (≈ 9.4 µM) in the data set on Staphylococcus aureus [7] and 2.42 µg/mL (≈ 3.82 µM) with Cryptococcus neoformans. In the data set on Cryptococcus neoformans, the MFC worked out at 2.5 µg/mL (≈ 3.95 µM).
In the case of `CC(C)(C)c1ccc(-c2nc(C[C@H](NC(=O)[C@@H](N)Cc3c[nH]c4ccccc34)C(=O)NCc3ccccc3)c[nH]2)cc1`, the selectivity ratio in [1], in [2], in data set [3], in data set [4], in data set [6] and in [8] was more than 2.21 each time. For the same molecule, the Activity in the data set on BT-549, in the data set on SK-OV-3, with KB, in the data set with Vero, in the data set on LLC-PK1 and with SK-MEL was more than 10 µg/mL each time. Further, the “growth inhibition (GI)” value with Escherichia coli, in the data set on Aspergillus fumigatus, with Nakaseomyces glabratus, with Candida albicans and in the data set on Pichia kudriavzevii was “inactive” throughout. The IC50 entry in the data set with Staphylococcus aureus [5] is “Not Active”; in the data set with Staphylococcus aureus [7], 11.7 µg/mL (≈ 20.7 µM); in the data set on Cryptococcus neoformans, 4.53 µg/mL (≈ 8.05 µM). Besides, the MBC result in the data set on Staphylococcus aureus [5] and with Staphylococcus aureus [7] was “inactive” in each case. Besides, the MIC entry with Staphylococcus aureus [5] was “inactive”. Besides, the MIC in the data set with Staphylococcus aureus [7] was determined as 20 µg/mL (≈ 35.5 µM); in the data set on Cryptococcus neoformans, 10 µg/mL (≈ 17.8 µM). The MFC in the data set with Cryptococcus neoformans stood at 10 µg/mL (≈ 17.8 µM).
As to `COC(=O)[C@H](Cc1c[nH]c(-c2ccc(-c3ccccc3)cc2)n1)NC(=O)[C@@H](N)Cc1c[nH]c2ccccc12`, the selectivity ratio in data set [1], in [2], in data set [3], in data set [4], in data set [6] and in data set [8] was more than 2.6 each time. Further, the Activity in the data set on BT-549, in the data set with SK-OV-3, with KB, in the data set on Vero, with LLC-PK1 and in the data set with SK-MEL was more than 10 µg/mL throughout. The “growth inhibition (GI)” value with Escherichia coli, in the data set on Aspergillus fumigatus, in the data set with Nakaseomyces glabratus, with Candida albicans and in the data set on Pichia kudriavzevii was “inactive” each time. Moreover, the MFC in the data set on Cryptococcus neoformans worked out at 20 µg/mL (≈ 39.4 µM). In addition, in the data set with Cryptococcus neoformans, the MIC was determined as 10 µg/mL (≈ 19.7 µM). For the same molecule, the IC50 in the data set with Cryptococcus neoformans worked out at 3.82 µg/mL (≈ 7.53 µM).
For the molecule `N=C(N)NCCC[C@H](NC(=O)[C@@H](N)Cc1c[nH]c(-c2cccc3ccccc23)n1)C(=O)NCc1ccccc1`, the selectivity ratio in data set [1], in data set [2], in data set [3], in data set [4], in data set [6] and in [8] was more than 16.1 throughout. Further, the Activity in the data set with BT-549, in the data set on SK-OV-3, in the data set on KB, with Vero, with LLC-PK1 and with SK-MEL was more than 10 µg/mL in each case. The “growth inhibition (GI)” value with Escherichia coli, in the data set with Aspergillus fumigatus, with Nakaseomyces glabratus, with Candida albicans and with Pichia kudriavzevii was “inactive” in each case. Besides, in the data set with Cryptococcus neoformans, the MFC came out at 1.25 µg/mL (≈ 2.37 µM). Besides, in the data set on Cryptococcus neoformans, the MIC is 1.25 µg/mL (≈ 2.37 µM). For the same molecule, in the data set on Cryptococcus neoformans, the IC50 amounted to 0.62 µg/mL (≈ 1.18 µM).
Turning to `N=C(N)NCCC[C@H](NC(=O)[C@@H](N)Cc1c[nH]c(-c2ccccc2)n1)C(=O)NCc1ccccc1`, the selectivity ratio in [1], in [2], in data set [3], in data set [4], in data set [6] and in data set [8] was more than 8.2 each time. Also, the Activity in the data set on BT-549, in the data set on SK-OV-3, with KB, in the data set with Vero, with LLC-PK1 and with SK-MEL was more than 10 µg/mL each time. The “growth inhibition (GI)” value in the data set on Escherichia coli, with Aspergillus fumigatus, with Nakaseomyces glabratus, with Candida albicans and in the data set with Pichia kudriavzevii was “inactive” each time. Further, the MFC in the data set with Cryptococcus neoformans is 2.5 µg/mL (≈ 5.25 µM). In addition, the MIC with Cryptococcus neoformans stood at 2.5 µg/mL (≈ 5.25 µM). For the same molecule, in the data set with Cryptococcus neoformans, the IC50 is 1.22 µg/mL (≈ 2.56 µM).
